In data set [1] the target is Cytochrome P450 3A4 (Homo sapiens, UniProt P08684). Put plainly: Inhibition of human CYP3A4. It counts as ADME.
The target of data set [2] is T1, Cytochrome P450 2B6 (Homo sapiens, UniProt P20813).
T1 sequence (P20813 whole entry): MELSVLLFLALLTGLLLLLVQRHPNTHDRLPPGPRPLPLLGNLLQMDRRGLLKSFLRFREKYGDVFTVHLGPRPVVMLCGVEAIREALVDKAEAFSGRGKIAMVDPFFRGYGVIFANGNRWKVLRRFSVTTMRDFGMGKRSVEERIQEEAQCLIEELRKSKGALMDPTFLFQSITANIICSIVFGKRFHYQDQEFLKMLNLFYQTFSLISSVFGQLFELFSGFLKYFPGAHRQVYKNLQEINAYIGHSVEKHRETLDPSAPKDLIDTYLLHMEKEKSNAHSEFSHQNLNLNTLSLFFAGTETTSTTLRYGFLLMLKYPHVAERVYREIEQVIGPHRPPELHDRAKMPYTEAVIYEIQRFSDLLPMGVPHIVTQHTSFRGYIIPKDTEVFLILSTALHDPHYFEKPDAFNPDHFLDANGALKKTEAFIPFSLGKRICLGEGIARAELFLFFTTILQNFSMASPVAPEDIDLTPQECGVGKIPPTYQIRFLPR
Put plainly: Inhibition of human CYP2B6. In kind it is ADME.

In data set [3] the test system is CWR22. Put plainly: Antitumor activity against bicalutamide-resistant human CWR22 cells in Balb/c athymic (nu/nu) mouse CWR22-BMSLD1 prostate cancer xenograft model assessed as tumor growth inhibition at 90 mg/kg, po qd administered for 45 days measured from day 10 to 45 during compound dosing. It counts as functional, organism-based. A digest of the protocol: (§1)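 CWR22-BMSLD1 human prostate cancer xenograft. Oral once-daily dosing at 90 mg/kg for 45 days, or at 150 mg/kg for 35 days, with a vehicle group. Median tumor volume (mm3) tracked against days post implant.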
A general note: Xenograft models place foreign cells or tissue in a host animal.

Data set [4] can be described thus: Fraction unbound in dog plasma by equilibrium dialysis method. In kind it is ADME, cell-free, Canis lupus familiaris. The essentials:
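Plasma protein binding measured by equilibrium dialysis in mouse, rat, dog and human plasma, reported as % free.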
(In equilibrium dialysis free small molecules cross a membrane that holds back macromolecules.)

A short description of data set [5]: AUC (0 to infinity) in mouse at 5 mg/kg, iv. To be noted: in vivo. It counts as ADME, organism-based. On the set-up: dose 5 mg/kg, time infinity, route intravenous. The essentials:
(§2)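 Single IV and oral doses in mouse and rat (IV 5, PO 10 mg/kg) and dog (IV 1, PO 2 mg/kg). Half-life, clearance, AUC0-∞ (µM*h) and %F derived from the plasma profiles.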

Data set [6] in a line: Oral bioavailability in mouse at 10 mg/kg. In kind it is ADME, organism-based. To be noted: in vivo. A digest of the protocol: as §2
The test system of data set [7] is LNCaP. Put plainly: Cytotoxicity against human LNCAP cells. It counts as functional, cell-based.
Data set [8] is described as follows: AUC (0 to infinity) in dog at 2 mg/kg, po. To be noted: in vivo. In kind it is ADME, organism-based, Canis lupus familiaris. On the set-up: dose 2 mg/kg, time infinity, route oral. The essentials:
as §2

Data set [9] concerns the target T2, Cytochrome P450 2C8 (Homo sapiens, UniProt P10632).
T2 sequence (P10632 whole entry): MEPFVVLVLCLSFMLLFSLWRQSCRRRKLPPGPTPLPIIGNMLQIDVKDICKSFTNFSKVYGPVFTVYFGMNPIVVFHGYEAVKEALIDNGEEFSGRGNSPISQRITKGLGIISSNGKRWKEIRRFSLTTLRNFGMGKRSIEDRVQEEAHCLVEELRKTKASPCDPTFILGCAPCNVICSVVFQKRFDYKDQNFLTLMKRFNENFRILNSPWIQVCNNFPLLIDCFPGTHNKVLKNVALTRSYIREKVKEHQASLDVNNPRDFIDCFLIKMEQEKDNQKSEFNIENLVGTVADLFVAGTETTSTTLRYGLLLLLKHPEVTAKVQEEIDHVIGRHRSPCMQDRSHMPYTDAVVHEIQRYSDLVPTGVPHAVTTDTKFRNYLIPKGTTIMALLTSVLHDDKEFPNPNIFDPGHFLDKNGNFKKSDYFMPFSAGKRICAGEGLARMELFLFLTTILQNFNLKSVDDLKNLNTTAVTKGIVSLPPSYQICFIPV
Put plainly: Inhibition of human CYP2C8. It counts as ADME.

The target of data set [10] is T3, Cytochrome P450 1A2 (Homo sapiens, UniProt P05177).
T3 sequence (P05177 whole entry): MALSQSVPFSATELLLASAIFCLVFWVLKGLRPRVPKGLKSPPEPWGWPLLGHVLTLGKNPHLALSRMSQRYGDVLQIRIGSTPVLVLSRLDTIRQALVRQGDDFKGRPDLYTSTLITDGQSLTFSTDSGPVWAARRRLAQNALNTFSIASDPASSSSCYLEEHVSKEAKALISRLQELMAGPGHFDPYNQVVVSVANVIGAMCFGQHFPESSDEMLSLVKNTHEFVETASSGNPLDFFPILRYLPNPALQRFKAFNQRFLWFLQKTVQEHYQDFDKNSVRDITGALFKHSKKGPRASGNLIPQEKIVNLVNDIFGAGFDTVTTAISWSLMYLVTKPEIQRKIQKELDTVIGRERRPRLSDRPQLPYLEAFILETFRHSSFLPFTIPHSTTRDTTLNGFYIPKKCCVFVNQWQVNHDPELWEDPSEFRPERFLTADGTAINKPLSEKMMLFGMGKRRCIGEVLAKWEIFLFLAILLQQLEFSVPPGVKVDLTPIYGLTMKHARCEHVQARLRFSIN
Put plainly: Inhibition of human CYP1A2. In kind it is ADME.

Data set [11] addresses hERG (Homo sapiens, UniProt Q12809). Put plainly: Inhibition of human ERG at 30 uM relative to control.
Data set [12] can be described thus: Drug metabolism in dog hepatocytes assessed per 10^6 cells. In kind it is ADME, cell-based, Canis lupus familiaris, Hepatocyte. The essentials: (§3)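 Metabolic rate in mouse, rat, dog, monkey and human hepatocyte incubations, expressed as pmol/min/10^6 cells.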
Data set [13] in a line: AUC (0 to infinity) in rat at 10 mg/kg, po. It counts as ADME, organism-based. Also noted: dose 10 mg/kg, route oral, time infinity. To be noted: in vivo. The essentials: as §2
For data set [14], the system named is CWR22. Put plainly: Antitumor activity against human CWR22 cells in Balb/c athymic (nu/nu) mouse CWR22-BMSLD1 prostate cancer xenograft model assessed as tumor growth inhibition at 90 mg/kg, po qd administered for 45 days measured every day during compound dosing. It counts as functional, organism-based. A digest of the protocol: as §1
Data set [15] in a line: AUC (0 to infinity) in dog at 1 mg/kg, iv. In kind it is ADME, organism-based, Canis lupus familiaris. Also noted: dose 1 mg/kg, route intravenous, time infinity. The note with it: in vivo. A digest of the protocol:
as §2

For data set [16], the system named is CWR22. Put plainly: Antitumor activity against bicalutamide-resistant human CWR22 cells in Balb/c athymic (nu/nu) mouse CWR22-BMSLD1 prostate cancer xenograft model assessed as tumor growth inhibition at 90 mg/kg, po qd administered for 45 days measured for 10 days during compound dosing. It counts as functional, organism-based. A digest of the protocol:
as §1

Data set [17] in a line: Half life in dog at 1 mg/kg, iv and 2 mg/kg, po. It counts as ADME, organism-based, Canis lupus familiaris. The note with it: in vivo. A digest of the protocol: as §2
Data set [18] is described as follows: Drug metabolism in monkey hepatocytes assessed per 10^6 cells. It counts as ADME, cell-based, Macaca mulatta, Hepatocyte. To be noted: rhesus monkey. A digest of the protocol:
as §3

Data set [19] in a line: Half life in mouse at 5 mg/kg, iv and 10 mg/kg, po. The note with it: in vivo. It counts as ADME, organism-based. A digest of the protocol:
as §2

The test system of data set [20] is Rattus norvegicus. Put plainly: In vivo antagonist activity at androgen receptor in immature Sprague-Dawley rat prostate weight model assessed as testosterone propionate-induced weight of seminal vesicles over full body weight at 1 mg/kg, po qd administered for 4 days. It counts as functional. On the set-up: scale not given: the % may be the effect or the level left. A digest of the protocol:
(§4)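 Immature rat prostate weight PK/PD model. Oral dosing once daily at 1 or 10 mg/kg for 4 days. Seminal vesicle weight expressed as % of full body weight, n=3, scaled so testosterone-treated control = 100% and sham = 10%.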

The subject of data set [21] is Rattus norvegicus. Put plainly: In vivo antagonist activity at androgen receptor in immature Sprague-Dawley rat prostate weight model assessed as testosterone propionate-induced weight of seminal vesicles over full body weight at 10 mg/kg, po qd administered for 4 days. In kind it is functional. On the set-up: scale not given: the % may be the effect or the level left. A digest of the protocol:
as §4

A short description of data set [22]: Oral bioavailability in rat at 10 mg/kg. In kind it is ADME, organism-based. The note with it: in vivo. A digest of the protocol:
as §2

The values that follow come from ChEMBL document CHEMBL3621143, “Discovery of BMS-641988, a Novel Androgen Receptor Antagonist for the Treatment of Prostate Cancer” (ACS Med Chem Lett, 2015).

Calls of active or inactive are those of the source. The rule behind the calls is not given here.

Cytochrome P450 3A4, sequence (P08684 whole entry): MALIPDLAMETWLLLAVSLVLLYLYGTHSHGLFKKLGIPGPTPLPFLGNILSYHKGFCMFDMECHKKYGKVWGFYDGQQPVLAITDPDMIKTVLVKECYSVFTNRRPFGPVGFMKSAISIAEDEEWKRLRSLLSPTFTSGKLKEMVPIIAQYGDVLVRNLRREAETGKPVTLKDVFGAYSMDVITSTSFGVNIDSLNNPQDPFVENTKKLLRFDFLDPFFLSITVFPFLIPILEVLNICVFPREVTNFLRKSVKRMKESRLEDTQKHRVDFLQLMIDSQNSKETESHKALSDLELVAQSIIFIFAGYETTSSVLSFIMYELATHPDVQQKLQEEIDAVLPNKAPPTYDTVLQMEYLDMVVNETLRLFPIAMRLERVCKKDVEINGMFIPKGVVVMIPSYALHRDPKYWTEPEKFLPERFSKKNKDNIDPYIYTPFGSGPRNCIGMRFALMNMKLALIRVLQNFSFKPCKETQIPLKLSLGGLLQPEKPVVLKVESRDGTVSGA
hERG, sequence (Q12809 whole entry): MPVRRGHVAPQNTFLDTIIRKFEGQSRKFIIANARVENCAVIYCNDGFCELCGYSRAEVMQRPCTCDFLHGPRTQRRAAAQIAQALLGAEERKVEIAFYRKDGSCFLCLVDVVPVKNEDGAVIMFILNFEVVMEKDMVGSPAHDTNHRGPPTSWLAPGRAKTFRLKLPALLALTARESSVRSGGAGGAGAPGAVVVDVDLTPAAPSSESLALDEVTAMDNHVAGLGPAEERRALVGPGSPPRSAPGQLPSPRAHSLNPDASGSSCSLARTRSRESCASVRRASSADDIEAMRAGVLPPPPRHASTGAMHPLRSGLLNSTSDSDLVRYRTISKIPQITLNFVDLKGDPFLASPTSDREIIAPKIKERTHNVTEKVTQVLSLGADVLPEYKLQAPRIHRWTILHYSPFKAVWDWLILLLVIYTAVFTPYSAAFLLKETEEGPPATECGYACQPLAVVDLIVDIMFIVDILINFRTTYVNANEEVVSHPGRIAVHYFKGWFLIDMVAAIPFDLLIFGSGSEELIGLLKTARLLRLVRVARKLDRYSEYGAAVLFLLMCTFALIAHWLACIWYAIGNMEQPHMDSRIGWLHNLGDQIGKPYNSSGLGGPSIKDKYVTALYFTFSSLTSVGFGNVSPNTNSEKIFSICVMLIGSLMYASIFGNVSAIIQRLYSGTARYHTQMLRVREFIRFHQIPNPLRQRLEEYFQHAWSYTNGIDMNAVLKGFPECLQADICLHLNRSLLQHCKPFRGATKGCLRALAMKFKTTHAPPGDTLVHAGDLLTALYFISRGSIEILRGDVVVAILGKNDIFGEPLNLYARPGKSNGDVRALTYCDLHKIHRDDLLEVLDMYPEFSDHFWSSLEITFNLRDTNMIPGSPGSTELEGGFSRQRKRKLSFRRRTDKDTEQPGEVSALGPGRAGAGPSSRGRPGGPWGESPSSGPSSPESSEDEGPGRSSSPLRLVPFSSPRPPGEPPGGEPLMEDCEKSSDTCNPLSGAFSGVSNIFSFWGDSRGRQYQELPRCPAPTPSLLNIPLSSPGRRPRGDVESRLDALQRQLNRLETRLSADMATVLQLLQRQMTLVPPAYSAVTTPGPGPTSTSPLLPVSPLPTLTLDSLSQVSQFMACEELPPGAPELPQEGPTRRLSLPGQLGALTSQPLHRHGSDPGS

As to `CCS(=O)(=O)N[C@@H]1C[C@]2(C)O[C@]1(C)[C@@H]1C(=O)N(c3ccc(C#N)c(C(F)(F)F)c3)C(=O)[C@@H]12`, the IC50 (as a rule, the concentration that inhibits the measured activity by half) in data set [1] is more than 40 µM; in [2], more than 40 µM; in data set [7], 0.153 µM; in [9] it was more than 40 µM; in data set [10] it was more than 40 µM. In addition, the TGI entry in data set [3] and in data set [14] was “Active” in each case. The fraction unbound – broadly, free concentration divided by total concentration – in data set [4] was 0.165. For the same compound, the total exposure AUC(0-inf) (as a rule, total exposure, with the tail of the curve extrapolated) is 39.1 µM·h in data set [5], 160 µM·h in data set [8], 40.5 µM·h in data set [13] and 102 µM·h in data set [15]. For the same compound, the bioavailability – broadly, the share of a dose that reaches the circulation, judged against a reference dose that is usually intravenous – in data set [6] is 94.7%; in [22], 63.9%. In addition, in data set [11], the inhibition (in general, the share of the control response that was lost under treatment) at 30 µM was 0%. Also, the Drug metabolism in data set [12] amounted to 3 pmol/min; in data set [18], 1 pmol/min. For the same compound, in data set [16], the TGI entry was “inactive”. Besides, the figures for the half-life in data set [17] and in data set [19] were 21.8 h and 2.4 h, respectively. The Activity in data set [20] is listed as 58%; in data set [21] it was 26%.
